SENP7 block: SENP7 protease inhibitors, primary screen, biochemical, luminescence, uHTS | Sentrin-specific protease 7 (Homo sapiens), Q9BQF6 | recombinant SENP7, Z-RLRGG-aminoluciferin luminescence, 40 min | inhibition, % at 5 µM | 1.5% of 330,000 active | AID 434973, 2010;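 active means inhibition above about 50% at the single test dose, limit read from the data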
SENP1 FRET inh: human SENP1 catalytic domain inhibitors, primary screen, biochemical, FRET, uHTS. Sentrin-specific protease 1 (Homo sapiens), Q9P0U3. recombinant SENP1 catalytic domain, CyPet-SUMO1-YPet FRET cleavage. inhibition, % at 10 µM. 0.21% of 360,000 active. AID 624204, 2012;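 active means inhibition at least 30% at 10 µM, raw YFP signal under a set limit, fluorescence ratio 0.5 to 1.5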
Target sequence (Q9P0U3 419-644 limits assumed): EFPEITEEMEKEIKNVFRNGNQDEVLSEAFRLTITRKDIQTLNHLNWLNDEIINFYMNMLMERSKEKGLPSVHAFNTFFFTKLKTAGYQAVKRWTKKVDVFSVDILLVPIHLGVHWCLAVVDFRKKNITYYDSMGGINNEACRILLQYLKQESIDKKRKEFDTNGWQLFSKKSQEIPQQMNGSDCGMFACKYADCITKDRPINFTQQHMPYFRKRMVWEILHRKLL
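Controls: no-enzyme wells low, DMSO-plus-enzyme wells high control. Test system: human recombinant His6-tagged SENP1 catalytic domain enzyme. Reagent: SFCypet-SUMO1-SFYpet FRET protein substrate, 25 nM final. Doses: one dose per compound, 10 µM, 0.5% DMSO. Detection: FRET, CFP and YFP emission. Timing: 50 min reaction at room temperature.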
SENP8 block-1: human SENP8 protease inhibitors, primary screen, biochemical, fluorescence, Nedd8 protein substrate, uHTS. Sentrin-specific protease 8 (Homo sapiens), Q96LD8. recombinant SENP8. inhibition, % at 20 µM. 0.64% of 360,000 active; in the data active means inhibition mostly above about 40%, no sharp cut-off; inactive means mostly below about 27%
Target sequence (Q96LD8 whole entry, looked up): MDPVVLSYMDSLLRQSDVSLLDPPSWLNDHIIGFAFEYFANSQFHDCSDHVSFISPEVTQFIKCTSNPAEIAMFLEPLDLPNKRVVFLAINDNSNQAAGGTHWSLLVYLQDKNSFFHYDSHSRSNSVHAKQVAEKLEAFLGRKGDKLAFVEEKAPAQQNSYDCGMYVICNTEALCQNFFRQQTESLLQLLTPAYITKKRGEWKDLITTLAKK
SENP6 inh: SENP6 protease inhibitors, primary screen, biochemical, luminescence, uHTS | Recombinant SENP6 catalytic domain, aminoluciferin luminescence | 1.8% of 330,000 active | inhibition, % at 10 µM | AID 2599, 2010;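 active means inhibition above about 50% at the single tested dose, limit read from the data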
SENP8 block-2: SENP8 protease inhibitors, primary screen, biochemical, luminescence; Sentrin-specific protease 8 (Homo sapiens), Q96LD8; purified SENP8, Z-RLRGG-aminoluciferin cleavage; inhibition, % at 10 µM; 1.2% of 330,000 active; in the data active means inhibition above about 50%
SENP8 confirm: SENP8 protease inhibitors, retest, confirmation, biochemical, luminescence, single concentration; shares compounds with SENP7 block; Recombinant SENP8, Z-RLRGG-aminoluciferin luminescence, 60 min; inhibition, % at 12.5 µM; 40% of 6,200 active; AID 488912, 2010;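 active means mean inhibition across replicates above about 50%, limit read from the data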
SENP6 conf: SENP6 protease inhibitors, confirmation, biochemical, luminescence, single concentration; 58% of 6,200 active; shares compounds with SENP7 block; recombinant SENP6, Z-RLRGG-aminoluciferin luminescence; inhibition, % at 12.5 µM
SENP7 conf: SENP7 protease inhibitors, retest, confirmation, biochemical, luminescence, single concentration. shares compounds with SENP7 block. recombinant SENP7, Z-RLRGG-aminoluciferin luminescence, 40 min. inhibition, % at 12.5 µM. 69% of 6,200 active. AID 488917, 2010
Casp3 SENP sel: caspase-3 protease inhibitors, confirmation, selectivity assay for SENP inhibitor project, biochemical, single concentration | shares compounds with SENP7 block | purified caspase-3, Z-DEVD-aminoluciferin luminescence, 60 min | inhibition, % at 12.5 µM | 60% of 6,200 active | AID 488918, 2010;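 active means mean inhibition above about 50%, limit read from the data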
SENP luc ctr: interferes with luciferase luminescence in SENP counter-screen; 39% of 6,200 active; Pre-incubated SENP8/Z-RLRGG-aminoluciferin, luciferase luminescence interference; shares compounds with SENP7 block; inhibition, % at 12.5 µM; AID 488919;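 active means mean inhibition above about 50% when retested at one dose, limit read from the data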
Numbers stand for hits; 0 = inactive; - = not tested or not shown. Most compounds without a hit are left out; they make up all but 2.5% or so of the library.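 How the source made its calls, unless noted: active means mean inhibition above about 50% in the one-dose retest (limit read from the data); inactive means the rest.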

SMILES	SENP7 block	SENP1 FRET inh	SENP8 block-1	SENP6 inh	SENP8 block-2	SENP8 confirm	SENP6 conf	SENP7 conf	Casp3 SENP sel	SENP luc ctr
CCCC[n+]1ccc(-c2nc3ccc([N+](=O)[O-])cc3[nH]2)cc1	0	0	0	0	0	-	-	-	-	-
COc1ccc(C(=O)Oc2ccc(/C=N/O)cc2)cc1	61	0	0	79	53	67	67	90	73	0
N#Cc1c(NC(=O)COC(=O)c2ccc(O)cc2O)sc2c1CCC2	0	0	0	0	0	-	-	-	-	-
Cc1nn(-c2ccc(F)cc2)c(C)c1/C=C/C(=O)N1CCNC(=O)C1	0	0	0	0	0	-	-	-	-	-
CC(=O)Nc1ccc(Cl)c(-c2nc3ncccc3o2)c1	0	0	0	0	0	-	-	-	-	-
Cc1ccc2nc(/C(C#N)=C/c3ccc(O)c(O)c3)[nH]c2c1	0	0	0	65	0	54	0	72	0	0
COc1ccc(/C=C/C(=O)Nc2cccnc2Cl)cc1	92	0	0	89	89	0	92	101	95	62
CSc1ccc(N=Nc2c(C)[nH]n(C)c2=O)cc1	52.9	0	0	0	0	0	0	0	0	0
Nc1cccc2c1C(=O)N(CCOc1ccccc1F)C2=O	73.0	0	0	83.1	72.9	79.2	79.8	95.2	78.7	82.9
c1ccc2c(c1)oc1c(Nc3ccc4c(c3)OCO4)ncnc12	59	0	0	0	0	0	0	0	0	0
FC(F)(F)c1nc2cc3nc4ccccc4[nH]c3cc2n1	0	0	0	54	0	67	65	86	80	70
CN(C)c1ccc(/C=N/NC(=O)c2ccco2)cc1	0	0	0	65.4	0	0	0	80.8	83.3	0
Cc1cc(C(=O)Nc2ccc3ccccc3c2)oc1C	53.8	0	0	68.3	60.9	0	66.5	88.9	50.1	52.6
COc1ccc(-c2cc(C(=O)NC(Cc3cc4ccccc4[nH]3)C(=O)O)c(C)o2)cc1OC (stereo not given)	0	0	0	0	0	-	-	-	-	-
O=C(Nc1nc2ccccc2[nH]1)c1ccccc1	93	0	0	96	90	82	91	100	96	0
O=S(Cc1ccc(Cl)cc1)c1ccccc1 (stereo not given)	-	0	0	-	-	-	-	-	-	-
COC(=O)c1ccc(CSc2nc3ccccc3[nH]2)o1	0	0	0	0	0	-	-	-	-	-
COc1ccc(Nc2nc3ccccc3s2)cc1	69	0	0	75	62	66	66	89	50	0
CCCCS/C(N)=N/N=C/c1cc(C)ccc1O	0	0	0	0	0	-	-	-	-	-
CCOC(=O)c1cc(CC)sc1/N=C/C1=C(O)CC(C)(C)CC1=O	0	0	0	0	0	-	-	-	-	-
CCC(C)NC(=O)c1cc2cc3ccc(OC)cc3nc2s1 (stereo not given)	60	0	0	0	0	0	61	87	72	0
O=[N+]([O-])c1ccc(O)c(/C=N/Nc2ncnc3c2cnn3-c2ccccc2)c1	93.4	0	0	90.5	92.7	87.4	90.7	100.3	0	0
COc1ccc(CNC(=O)CN(C(=O)c2csnn2)c2cccc(C(C)=O)c2)cc1	0	0	0	0	0	-	-	-	-	-
O=C1/C(=C/N(C(=O)c2ccco2)c2ccc(Br)cc2)Sc2ccccc21	80	0	0	90	84	0	51	72	0	0
CC(=O)c1c(O)cc(O)cc1CC(=O)O	0	0	0	0	0	-	-	-	-	-
SMILES	SENP7 block	SENP1 FRET inh	SENP8 block-1	SENP6 inh	SENP8 block-2	SENP8 confirm	SENP6 conf	SENP7 conf	Casp3 SENP sel	SENP luc ctr
O=C(CNc1cccc2ccccc12)N/N=C/C=C/c1ccco1	0	0	0	82	60	0	0	0	0	0
Cc1ccc(C(=O)NCCc2ccccc2)cc1	54	0	0	53	0	0	0	77	79	58
O=C(c1ccccc1)N(c1ccccc1)c1nccc2ccccc12	-	0	0	-	-	-	-	-	-	-
CC(C)COC(=O)NC1c2ccccc2Oc2ccccc21	0	0	0	0	0	-	-	-	-	-
NC(=S)c1cc2ccc(O)cc2oc1=O	-	0	0	-	-	-	-	-	-	-
O=C(O)CCCn1c(O)c(C=C2N=c3ccccc3=N2)sc1=S	0	0	0	0	0	-	-	-	-	-
NS(=O)(=O)c1c(Sc2ccccc2C(=O)O)ccc2ccccc12	52	0	0	94	0	0	0	0	0	0
COc1ccc(-c2ncn(CCC#N)c2[N+](=O)[O-])cc1	0	0	0	0	0	-	-	-	-	-
CCc1ccc2oc(-c3ccc(OC)cc3)cc(=Nc3c(C)n(C)n(-c4ccccc4)c3=O)c2c1	99	0	0	97	84	0	0	0	0	0
COc1ccc2c(c1)CC/C2=N\OC(=O)c1cccc(C)c1	84.1	0	0	86.2	71.8	0	0	0	0	0
Cc1ccc(/C=N/n2c(C3CCCCC3)n[nH]c2=S)cc1	0	0	0	0	0	-	-	-	-	-
O=C(/C=C/NNC(=O)c1ccccc1)c1ccc(Br)cc1	0	0	0	0	0	-	-	-	-	-
C/C(=N\OC(=O)c1ccc(Cl)cc1)c1nccs1	87.9	0	0	72.1	0	0	0	65.0	0	0
CSc1ccccc1C(=O)Nc1ccc(C)c(C)c1	68	0	0	65	0	54	52	84	74	70
COC(=O)c1cn(NC(=O)Cn2nc([N+](=O)[O-])c(Br)c2C)c(=O)c2ccccc12	0	0	0	0	0	-	-	-	-	-
O=C(COc1ccc(Cl)cc1)NCc1nnc(SCC(=O)Nc2ccccc2F)o1	0	0	0	0	0	-	-	-	-	-
CCCCCOc1ccc(CSc2ncn[nH]2)cc1	0	0	0	64.9	0	70.9	68.0	85.7	0	74.2
CC(=O)Oc1cccc(/C=C2\Sc3ccccc3C2=O)c1	83	0	0	91	89	75	94	68	0	0
COc1cc(C(=O)Nc2ccc3c(c2)OCCO3)ccc1OC(F)F	77	0	0	82	62	0	71	90	76	75
